What was measured:
Adenosine receptor A2a = Adenosine receptor A2a (Rattus norvegicus, UniProt P30543); assay: Displacement of [3H]CGS-21680 from Adenosine A2A receptor of rat striatal membranes.; type: cell membranes, Membrane
Summary of the method: (§1)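 Rat striatal membranes prepared with adenosine deaminase 3 units/mL, also present in a 30 min preincubation at 30 °C and during radioligand incubation. Nonspecific binding defined with 20 μM 2-chloroadenosine. Compounds dissolved in DMSO, diluted in buffer (≤1% DMSO). Filtration over GF/B filters. IC50 from at least five competitor concentrations spanning 3 log units, converted to Ki by Cheng-Prusoff; n = 3–6, or % specific binding displaced at 10⁻⁴ M.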

Adenosine receptor A1 = molecular target: T1, Adenosine receptor A1 (Rattus norvegicus, UniProt P25099); assay: (§2) Displacement of [3H]R-PIA from Adenosine A1 receptor of rat brain membranes; type: cell membranes, Membrane
T1 sequence (P25099 whole entry): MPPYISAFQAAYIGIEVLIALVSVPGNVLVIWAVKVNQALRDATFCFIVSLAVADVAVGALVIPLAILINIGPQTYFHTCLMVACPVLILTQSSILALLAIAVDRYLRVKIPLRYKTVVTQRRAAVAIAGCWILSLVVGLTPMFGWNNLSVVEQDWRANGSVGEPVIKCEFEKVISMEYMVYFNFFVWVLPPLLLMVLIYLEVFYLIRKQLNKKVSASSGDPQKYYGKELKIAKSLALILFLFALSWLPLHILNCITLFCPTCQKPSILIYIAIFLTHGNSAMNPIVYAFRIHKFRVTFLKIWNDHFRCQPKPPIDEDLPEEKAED
Summary of the method: (§3)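 Rat cerebral cortex membranes prepared with adenosine deaminase 3 units/mL, also present in a 30 min preincubation at 30 °C and during radioligand incubation. Nonspecific binding defined with 10 μM 2-chloroadenosine. Compounds dissolved in DMSO, diluted in buffer (≤1% DMSO). Filtration over GF/B filters.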

[1] = molecular target: T2, Adenosine receptor A1 (Rattus norvegicus) (UniProt P25099); assay: Displacement of [3H]R-PIA from Adenosine A1 receptor from rat brain membranes at 10^-4M; type: cell membranes; conditions: Membrane; summary of the method: as §3
T2 sequence (whole entry): T1 sequence (P25099 whole entry)

[2] = molecular target: Adenosine receptor A2a (Rattus norvegicus) (UniProt P30543); assay: Displacement of [3H]CGS-21680 from Adenosine A2A receptor of rat striatal membranes at 10^-4M; type: cell membranes; conditions: Membrane; summary of the method: as §1
[3] = molecular target: T2, Adenosine receptor A1 (Rattus norvegicus); assay: as §2; type: cell membranes; conditions: Membrane; summary of the method: as §3

Adenosine receptor A2a, sequence (P30543 whole entry): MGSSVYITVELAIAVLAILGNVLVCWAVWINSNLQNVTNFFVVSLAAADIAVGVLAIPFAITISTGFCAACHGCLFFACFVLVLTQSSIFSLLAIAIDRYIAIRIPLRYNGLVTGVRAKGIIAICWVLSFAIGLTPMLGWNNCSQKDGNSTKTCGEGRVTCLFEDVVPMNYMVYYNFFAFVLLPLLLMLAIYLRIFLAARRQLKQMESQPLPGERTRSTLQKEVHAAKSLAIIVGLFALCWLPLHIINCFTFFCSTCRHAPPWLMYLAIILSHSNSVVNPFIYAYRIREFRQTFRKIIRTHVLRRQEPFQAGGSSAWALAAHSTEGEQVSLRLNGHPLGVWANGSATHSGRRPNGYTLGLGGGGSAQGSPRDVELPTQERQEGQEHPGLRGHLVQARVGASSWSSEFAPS
Adenosine receptor A2a (Rattus norvegicus), sequence (P30543 whole entry): as above

SMILES	Ki (Adenosine receptor A2a)	Ki (Adenosine receptor A1)	Displacement [1]	Displacement [2]	Displacement [3]
CCCOC(=O)c1c(CCC)c(C(=O)SCC)c(CC)[n+](C)c1-c1ccccc1			< 10%	25%	
CCC[n+]1c(CC)c(C(=O)SCC)c(CC)c(C(=O)OCC)c1-c1ccccc1		76.9 µM		28%	
CCOC(=O)c1c(CC)c(C(=O)SCC)c(C)[n+](C)c1-c1ccccc1	20.8 µM		22%		
CCOC(=O)c1c(CC)c(C(=O)SCC)c(CC)[n+](CC)c1-c1ccccc1				25%	
CCCOC(=O)c1c(CCC)c(C(=O)SCC)c(CCOCc2ccccc2)[n+](C)c1-c1ccccc1	11.9 µM				21%
CCCOC(=O)c1c(CCSC(C)=O)c(C(=O)SCC)c(CC)[n+](C)c1-c1ccccc1	53.2 µM		45%		
CCCOC(=O)c1c(CC)c(C(=O)SCC)c(CC)[n+](C)c1-c1ccccc1	18.7 µM		< 10%		
CCOC(=O)c1c(CC)c(C(=O)SCC)c(C2CCC2)[n+](C)c1-c1ccccc1	33.2 µM	88 µM			
CCSC(=O)c1c(CC)c(C(=O)OCCF)c(-c2ccccc2)[n+](C)c1CC	56.6 µM		30%		

Continued by falling Ki (Adenosine receptor A2a), values first:

Ki (Adenosine receptor A2a)	Ki (Adenosine receptor A1)	Displacement [1]	Displacement [2]	Displacement [3]	SMILES
11.6 µM	31.9 µM				CCOC(=O)c1c(CC)c(C(=O)SCC)c(CC)[n+](C)c1-c1ccccc1
7.72 µM					CCOC(=O)c1c(CC)c(C(=O)SCC)c(CC)[n+](C)c1C1CCCC1
7.37 µM		< 10%			CCCOC(=O)c1c(CCC)c(C(=O)SCCCF)c(CC)[n+](C)c1-c1ccccc1
6.02 µM	14.5 µM				CCCCc1c(C(=O)SCC)c(CC)c(C(=O)OCC)c(-c2ccccc2)[n+]1C
2.15 µM	1.53 µM				CCOC(=O)c1c(CCN2C(=O)c3ccccc3C2=O)c(C(=O)SCC)c(CC)[n+](C)c1-c1ccccc1
